# Screening data deposited in PubChem by several laboratories.
# Rce1 inh – inhibitors of yeast Ras-converting enzyme; calls only; yeast membranes, quenched prenylated peptide cleavage fluorescence; Q03530; 290,000 tested, 0.27% active; AID 2563;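 active means fall in fluorescence gain of 50% or more versus controls, with final raw signal at or below 3038400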;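 further: plate controls were neutral control wells for no effect and wells lacking membranes for full effect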
# Target sequence (Q03530 whole entry, looked up): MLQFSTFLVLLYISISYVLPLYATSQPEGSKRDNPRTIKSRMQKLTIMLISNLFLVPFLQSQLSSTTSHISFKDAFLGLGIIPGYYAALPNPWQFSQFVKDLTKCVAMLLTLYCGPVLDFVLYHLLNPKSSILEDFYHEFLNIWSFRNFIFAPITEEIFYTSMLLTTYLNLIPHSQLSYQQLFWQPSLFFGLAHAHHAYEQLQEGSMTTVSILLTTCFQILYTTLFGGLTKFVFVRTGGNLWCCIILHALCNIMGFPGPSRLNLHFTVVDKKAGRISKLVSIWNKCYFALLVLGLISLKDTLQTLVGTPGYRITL
# V-ATPase pH – regulators of yeast V-ATPase proton transport; 350,000 tested, 0.37% active; response, % at 10 µM; AID 504577; S. cerevisiae, pHLuorin cytosolic pH fluorescence; in the data active means response mostly above about 7.3%, no sharp cut-off; inactive means mostly below about 5.4%; further: actives read high
# KLK7 zymogen act – proKLK7 (human) activation, primary screen; P49862; purified proKLK7, EDANS-DABCYL substrate fluorescence; 100% is mature enzyme control, 0% vehicle; activation, % at 7 µM; 370,000 tested, 0.9% active; AID 652039;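 active means activation above the mean of all tested compounds plus 3 SD, computed per campaign excluding outliers beyond control limits, cut at about 13% in these data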
# Target sequence (P49862 whole entry, looked up): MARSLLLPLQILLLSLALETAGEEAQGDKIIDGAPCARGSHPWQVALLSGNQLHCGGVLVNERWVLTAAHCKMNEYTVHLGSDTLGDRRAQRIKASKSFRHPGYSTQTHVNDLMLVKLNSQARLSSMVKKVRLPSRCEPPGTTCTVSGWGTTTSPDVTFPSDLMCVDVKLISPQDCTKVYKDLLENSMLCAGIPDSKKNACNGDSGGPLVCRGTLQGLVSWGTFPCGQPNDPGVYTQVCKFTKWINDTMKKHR
# MIN6 prolif – induces beta-cell replication in MIN6 cells; AID 2380; MIN6 cells proliferation, ATPlite luminescence, 48 h; cells starved in 0.2% serum; 100% = growth in 10% serum; 330,000 tested, 0.29% active; proliferation, % at 10 µM;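 active means compounds whose signal lies at least 3.5 SD above the mean of all wells on their plate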;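 further: 0% = DMSO-treated cells in low-serum medium and 100% = 10% serum control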
# Yeast superoxide – yeast age-related superoxide inhibition as caloric restriction mimetic. superoxide response (% of plate mean), % at 10 µM. S. cerevisiae aged cells, superoxide DHE fluorescence; hits give low values. 330,000 tested, 0.18% active;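 active means superoxide response under a set limit, about three screen SD below normal, cut at about 65% in these data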;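 further: yeast aged for seven days with compound at 30 °C before DHE staining; 100% = average MFI of all compound-treated wells on the plate with controls excluded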
# T cell modulator – T cell immune modulation candidate. 2C CD8+ T cell-vesicle binding, flow cytometry; hits give low values. 330,000 tested, 0.068% active. AID 2052. response (vesicle binding), % at 7 µM;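 active means response, share of CD8 T cells binding vesicles, and their 90th percentile fluorescence all below set limits, cut at about 80% in these data, passing the limit was not always enough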;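 further: values below 100% mean blocked vesicle binding to the CD8+ T cells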
#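 Assay system: 2C TCR transgenic mouse naive CD8+ T cells, MACS-purified | Read-out: CD8+ gate FL2 mean fluorescence as % of same-row positive control | Signal: High-throughput flow cytometry with anti-B7-1 and anti-CD8 staining | Timing: Binding step 1.5 h, 37 °C, antibody labelling 20 min, ice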
# V-ATPase pH SP – yeast V-ATPase proton transport regulation; shares compounds with V-ATPase pH; 980 tested, 2% active; AID 602197; response, % at 10 µM; S. cerevisiae pHLuorin cytosolic pH; in the data active means response above about 24%;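 further: plate controls were vehicle wells for no effect and positive control wells for full effect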
# Starred values were filed as active, the others as inactive; i = inactive; x = no result given. This is a sample that favours compounds with a hit; in the whole collection about 1.9% have one here.
SMILES,Rce1 inh,V-ATPase pH,KLK7 zymogen act,MIN6 prolif,Yeast superoxide,T cell modulator,V-ATPase pH SP
CC[C@H]1CN2CCc3cc(OC)c(OC)cc3C2C[C@@H]1C[C@H]1NCCc2cc(OC)c(OC)cc21 (stereo partly specified),x,1.0,0.5,-7.6,91.5,471.3,x
CN(C(=O)c1cc2c(s1)-c1ccccc1S(=O)(=O)C2)c1ccccc1,i,2.3,0.6,0.9,104.8,146.9,x
CCOC(=O)Cn1c(=O)c(-c2cc(Br)ccc2N)nc2ccccc21,i,31.2*,-0.1,-4.6,101.0,146.6,16.6
C[C@@H](C(=O)N1CCN(Cc2ccc3c(c2)OCO3)CC1)n1nnc2ccccc2c1=O,i,24.3*,-0.3,-2.3,109.4,324.5,2.1
O=C(O)c1cccc2cc(-c3ccccc3)oc(=O)c12,i,-1.1,0.9,2.5,104.7,207.0,x
Cc1ccccc1OCC(=O)NNC(=O)Cc1ccc(S(=O)(=O)N2CCOCC2)s1,i,17.7*,-0.5,4.7,103.5,175.8,7.0
COCCn1c(SCC(=O)OC(C)C)nnc1-c1ccccc1,i,9.9*,-0.2,-0.7,105.0,347.9,0.1
Nc1nnc(SCC(=O)Nc2ccc(N3CCOCC3)c(Cl)c2)s1,i,7.4*,-0.1,0.1,110.1,271.2,-1.0
O=C(NCc1ccco1)c1cccc(-c2ccc3nccn3c2)c1,x,x,-0.5,x,x,x,x
C[C@@H]1CN([C@H](C)CO)C(=O)CCCn2cc(nn2)CO[C@H]1CN(C)C(=O)Nc1ccc(C(C)(C)C)cc1,x,x,0.2,x,x,x,x
CC(C)(C)c1ccccc1NC(=O)Nc1nc(C(N)Cc2ccc(F)cc2)cs1 (stereo unspecified),x,x,-0.5,x,x,x,x
Cc1ccc(C(=O)NCC(=O)Nc2ccc(S(=O)(=O)Nc3cc(C)nc(C)n3)cc2)cc1,x,-1.7,0.2,-1.6,81.4,205.7,x
CC1CN(C2CCN(C(=O)c3ccccc3)CC2)CC(C)O1 (stereo unspecified),i,9.3*,-1.1,-2.4,105.3,319.8,0.7
COc1nc(N)nc2nc[nH]c12,i,-2.1,0.2,-5.4,108.9,621.2,x
Cc1ccsc1-c1nc(CN(C)C(C2CC2)C2CC2)c(C)o1,i,18.1*,-0.7,0.6,107.0,301.6,0.5
O=C(O)C1CC=CCC1C(=O)NNc1c(Cl)cc(Cl)cc1Cl (stereo unspecified),x,11.6*,-0.7,1.4,102.7,420.7,0.9
COC(=O)C1=NN(c2ccc(OC)cc2)C2C(=O)N(c3ccccc3OC)C(=O)C12 (stereo unspecified),i,-2.3,0.3,-0.6,97.3,531.1,x
CCNC(=O)CSc1nc(-c2ccc(F)cc2)cs1,i,8.1*,0.1,0.9,79.1,126.9,1.2
CN(CC(=O)Nc1ccccc1Br)C(=O)c1cc([N+](=O)[O-])ccc1N1CCOCC1,i,7.0*,0.4,-1.9,90.7,214.0,-1.1
O=C(Cn1ncc2c1-c1ccccc1OC2)Nc1ccc(S(=O)(=O)N2CCCCC2)cc1,x,11.8*,0.5,-2.2,92.5,211.7,-1.8
CCCCN(C)CCCNC(=O)CN1C(=O)CSc2ccc(S(=O)(=O)N3CCOCC3)cc21,x,9.5*,0.2,-0.8,99.2,305.9,1.4
O=C(/C=C/c1cccc([N+](=O)[O-])c1)OCC(=O)N1CCN(C(=O)c2ccco2)CC1,x,12.4*,0.0,-1.6,95.7,481.0,2.6
C=CCN1C(C(=O)OC)CN(Cc2cn(Cc3ccc(OC)cc3)nn2)CCS1(=O)=O (stereo unspecified),x,x,-0.3,x,x,x,x
CN(C)/C=C(\C(=O)c1ccccc1)c1nnnn1-c1ccc(F)cc1,i,20.8*,-0.3,5.7,106.0,456.7,5.8
CCOCC(=O)N1CCN(Cc2ccc3c(c2)OCO3)CC1,i,9.3*,0.6,-5.1,100.5,336.6,0.4
SMILES,Rce1 inh,V-ATPase pH,KLK7 zymogen act,MIN6 prolif,Yeast superoxide,T cell modulator,V-ATPase pH SP
O=C1OCCN1C(=O)[C@H]1[C@H](c2ccc(Cl)cc2)C(c2ccccc2)=NN1c1ccccc1,x,0.5,-212.2,x,109.9,x,x
COc1ccc(NC(=O)C2CC(c3ccccc3O)=NO2)cc1OC (stereo unspecified),i,0.8,-0.7,-2.8,91.5,132.1,x
Cc1noc(C)c1C(=O)OCC(=O)Nc1ncc(Cl)c(C)c1Cl,x,10.9*,0.6,-2.0,104.7,176.9,0.8
Nc1cccc(-c2cnc3ccccc3n2)c1,i,4.2,-0.2,-3.4,101.6,230.4,x
Cc1cccc(/C(N)=N/OC(=O)Cc2cccs2)c1,i,8.5*,-0.3,-0.7,104.6,477.0,-0.4
N#Cc1c(-c2ccccc2)cc(-c2ccccc2)[nH]c1=O,i,0.5,-3.5,-0.5,105.2,283.1,x
COc1ccc(-c2c(C)c3cc(O)ccc3oc2=O)cc1,i,-0.1,0.5,-2.3,105.0,483.8,x
Cc1ccccc1-n1ccnc1SCC(=O)Nc1cccc(S(=O)(=O)NC2=NCCC2)c1,x,-4.9,-0.4,3.2,76.1,437.7,x
CN1C(=O)N(C)C2(c3ccccc3)Nn3c(s/c(=C/c4ccccc4)c3=O)=NC12c1ccccc1 (stereo unspecified),i,23.2*,-0.2,-2.0,96.6,216.0,-0.5
COc1ccc(CN2C(=O)C(CC(=O)NC3CC3)CC(C(=O)N3CCOCC3)=C2C)cc1 (stereo unspecified),x,x,0.1,x,x,x,x
Cc1ccc(/C=C/C(=O)c2ccc(N3CCOCC3)cc2)s1,x,10.1*,-0.9,-4.7,115.7,224.2,-1.0
O=C(CCc1nnc(-c2ccc3c(c2)OCO3)o1)NC(c1cccnc1)C(F)(F)F (stereo unspecified),i,8.6*,0.7,2.2,113.1,379.8,2.4
Cc1c(NC(=O)COC(=O)C2(c3ccccc3F)CCCC2)c(=O)n(-c2ccccc2)n1C,i,10.6*,-0.6,-1.4,81.5,224.1,-1.6
O=c1[nH]n(-c2ccc(Cl)cc2)c(=O)c(Cl)c1Cl,i,1.8,0.7,-2.2,121.2,257.4,0.7
O=C1c2cccc(O)c2C(=O)c2c(O)cccc21,i,x,x,-6.0,125.8,908.9,x
CCOC(=O)C(=O)N=Nc1c(O)[nH]c2ccccc12,i,-1.6,0.5,-1.1,96.7,177.5,1.4
CCOC(=O)Cn1c(S(=O)(=O)Cc2ccc(Cl)cc2)nc(-c2ccccc2)c1-c1ccccc1,i,-1.9,0.0,-4.9,103.0,409.6,x
CC1(C)Cc2ccccc2C(Nn2cnnc2)=N1,i,2.0,-0.1,-1.9,98.3,397.6,x
CC1=C(C(=O)Nc2cc(C(=O)NCc3ccccc3)ccc2C)SCCO1,x,55.3*,0.5,x,x,x,1.5
